# Measurements collected from several papers.
# Each line is one published result; the experiments were not run side by side.
# Target: Serine/threonine-protein kinase STK11 (STK11, Homo sapiens, UniProt Q15831)
# Sequence (Q15831 1-433, as in one of the studies): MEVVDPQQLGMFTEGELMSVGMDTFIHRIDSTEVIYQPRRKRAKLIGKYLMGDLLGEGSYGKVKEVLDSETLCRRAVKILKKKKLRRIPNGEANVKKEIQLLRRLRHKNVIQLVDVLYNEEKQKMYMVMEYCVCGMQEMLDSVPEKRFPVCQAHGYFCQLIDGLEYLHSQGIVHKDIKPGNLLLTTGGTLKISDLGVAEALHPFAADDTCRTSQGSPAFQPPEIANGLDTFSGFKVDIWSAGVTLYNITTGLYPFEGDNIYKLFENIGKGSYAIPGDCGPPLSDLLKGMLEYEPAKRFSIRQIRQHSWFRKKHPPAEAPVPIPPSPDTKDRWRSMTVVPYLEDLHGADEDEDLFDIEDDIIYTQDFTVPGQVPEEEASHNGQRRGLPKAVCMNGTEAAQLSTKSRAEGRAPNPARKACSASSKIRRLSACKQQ
Structure (SMILES),test,setting,endpoint,result
Cn1cncc1[C@@](O)(COc1ccc(C#N)cc1-c1ccc(OC(F)(F)F)cc1)c1ccc(C#N)cc1,"cell-free assay, competition with immobilised ligand",1 µM,remaining binding,100%
Cc1nn(C)cc1-c1nc2c(N3CCN(Cc4ccc(Cl)cc4)CC3)c(Cl)cnc2[nH]1,"binding, competition with immobilised ligand",1 µM,remaining binding,100%
O=c1[nH]c2ccccc2n1C1CCN(Cc2ccc(-c3[nH]c4cc5ncnc5cc4nc3-c3ccccc3)cc2)CC1,cell-free assay,0.5 µM,remaining signal,95.6%
COc1ncccc1-c1cnn2ccc(N3CCN(C(=O)OC(C)C)CC3)nc12,"binding, competition with immobilised ligand",1 µM,remaining binding,9.7%
CC(C)(C)c1cc(C=C(C#N)C#N)cc(Br)c1O,"enzyme activity, inhibitor",0.5 µM,remaining activity,85.2%
Nc1ncc(-c2nc(N3CCOCC3)nc(N3CCOCC3)n2)c(C(F)F)n1,"binding, competition with immobilised ligand",10 µM,remaining binding,91%
N#CC1(c2ccccn2)CCN(Cc2cc(C(=O)O)c(=O)n3ccccc23)CC1,"cell-free assay, competition with immobilised ligand",1 µM,remaining binding,100%
COc1cc(Nc2ncc(F)c(Nc3ccc4c(n3)NC(=O)C(C)(C)O4)n2)cc(OC)c1OC,binding,10 µM,inhibition,0%
